# From ChEMBL document CHEMBL1145999, “Synthesis and Ca2+-mobilizing activity of purine-modified mimics of adenophostin A: a model for the adenophostin-Ins(1,4,5)P3 receptor interaction” (J Med Chem, 2003)
# Legend:
# [1] = Hill coefficient was determined; format: functional
# Outline: (§1)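 Permeabilized rat hepatocytes loaded with 45Ca2+ to steady state for 5 min at 37 °C in cytosol-like medium (pH 7.0, free Ca2+ 200 nM) with ATP 1.5 mM, creatine phosphate/creatine phosphokinase and FCCP 10 µM. Thapsigargin 1.25 µM added; 30 s later, agonist for 60 s; store 45Ca2+ measured by rapid filtration. Four-parameter logistic fit gave maximal response, EC50, Hill slope. Means ± SEM.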
# [2] = species: Rattus norvegicus; assay: Potency for [Ca2+] release in rat hepatocytes with respect to compound 2; details: Hepatocyte
# [3] = species: Rattus norvegicus; assay: Effective concentration causing half-maximal [Ca2+] release in rat hepatocytes; format: functional; details: Hepatocyte; outline: as §1
# [4] = species: Rattus norvegicus; assay: The % of actively accumulated [Ca2+] released by a maximally effective concentration of the compound; format: functional; outline: as §1
SMILES,Hill slope [1],relative potency [2],EC50 [3] [nM],Max response [4] [%]
Nc1ncnc2c1ncn2C1O[C@H](CO)[C@H](O[C@@H]2OC(CO)[C@H](OP(=O)(O)O)C(OP(=O)(O)O)[C@@H]2O)[C@@H]1OP(=O)(O)O (some centres not stated),2.4,1,14,35
"O=P(O)(O)O[C@@H]1[C@H](O)[C@H](O)[C@@H](OP(=O)(O)O)[C@H](OP(=O)(O)O)[C@H]1O [INS(1,4,5)P3]",2.3,0.08,185,35
O=P(O)(O)OC1[C@@H](OP(=O)(O)O)C(CO)O[C@@H](O[C@@H]2[C@H](OP(=O)(O)O)C(n3cnc4c(NC5CCCC5)ncnc43)O[C@@H]2CO)[C@H]1O (some centres not stated),2.2,0.77,13,35
COc1ncnc2c1ncn2C1O[C@H](CO)[C@H](O[C@@H]2OC(CO)[C@H](OP(=O)(O)O)C(OP(=O)(O)O)[C@@H]2O)[C@@H]1OP(=O)(O)O (some centres not stated),3.8,0.57,19,34
CNc1nc(OC)nc2c1ncn2C1O[C@H](CO)[C@H](O[C@@H]2OC(CO)[C@H](OP(=O)(O)O)C(OP(=O)(O)O)[C@@H]2O)[C@@H]1OP(=O)(O)O (some centres not stated),8.8,0.17,82,34
CN(C)c1ncnc2c1ncn2C1O[C@H](CO)[C@H](O[C@@H]2OC(CO)[C@H](OP(=O)(O)O)C(OP(=O)(O)O)[C@@H]2O)[C@@H]1OP(=O)(O)O (some centres not stated),2.1,0.82,19,39
CNc1ncnc2c1ncn2C1O[C@H](CO)[C@H](O[C@@H]2OC(CO)[C@H](OP(=O)(O)O)C(OP(=O)(O)O)[C@@H]2O)[C@@H]1OP(=O)(O)O (some centres not stated),2.1,0.8,13,37
O=P(O)(O)OC1[C@@H](OP(=O)(O)O)C(CO)O[C@@H](O[C@@H]2[C@H](OP(=O)(O)O)C(n3cnc4c(NC5CCCCC5)ncnc43)O[C@@H]2CO)[C@H]1O (some centres not stated),2.3,0.56,25,45
